# According to PubChem BioAssay:
# Calls of active or inactive are those of the source.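 How the source made its calls, unless noted: active means viability at or below 10% of carrier control in both of two separate runs; inconclusive means viability at or below 10% in only one of the two runs; inactive means the rest.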
# Key:
# [1] = Her2 expression decrease, cell viability multiplex – SKBR3 breast tumor cells, AlphaScreen, ATP viability, primary screen (AID 461;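 active means Her2 level under about 52% in both replicate screens, with viability over 70% of control, limit read from the data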;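 on Her2 level: lower value means less Her2 protein in the cells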;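 on viability: percent of carrier control wells set as 100% viability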); conditions: SKBR3 Her2 protein level, 18-24 h, measured here: SKBR3 viability, ATP luminescence, at 10 µM
# [2] = biological target: Receptor tyrosine-protein kinase erbB-2 (Homo sapiens) (UniProt P04626); test: as above; conditions: 18-24 h, at 10 µM, stronger effect = lower value
# Sequence of Receptor tyrosine-protein kinase erbB-2 (Homo sapiens) (P04626 whole entry, looked up): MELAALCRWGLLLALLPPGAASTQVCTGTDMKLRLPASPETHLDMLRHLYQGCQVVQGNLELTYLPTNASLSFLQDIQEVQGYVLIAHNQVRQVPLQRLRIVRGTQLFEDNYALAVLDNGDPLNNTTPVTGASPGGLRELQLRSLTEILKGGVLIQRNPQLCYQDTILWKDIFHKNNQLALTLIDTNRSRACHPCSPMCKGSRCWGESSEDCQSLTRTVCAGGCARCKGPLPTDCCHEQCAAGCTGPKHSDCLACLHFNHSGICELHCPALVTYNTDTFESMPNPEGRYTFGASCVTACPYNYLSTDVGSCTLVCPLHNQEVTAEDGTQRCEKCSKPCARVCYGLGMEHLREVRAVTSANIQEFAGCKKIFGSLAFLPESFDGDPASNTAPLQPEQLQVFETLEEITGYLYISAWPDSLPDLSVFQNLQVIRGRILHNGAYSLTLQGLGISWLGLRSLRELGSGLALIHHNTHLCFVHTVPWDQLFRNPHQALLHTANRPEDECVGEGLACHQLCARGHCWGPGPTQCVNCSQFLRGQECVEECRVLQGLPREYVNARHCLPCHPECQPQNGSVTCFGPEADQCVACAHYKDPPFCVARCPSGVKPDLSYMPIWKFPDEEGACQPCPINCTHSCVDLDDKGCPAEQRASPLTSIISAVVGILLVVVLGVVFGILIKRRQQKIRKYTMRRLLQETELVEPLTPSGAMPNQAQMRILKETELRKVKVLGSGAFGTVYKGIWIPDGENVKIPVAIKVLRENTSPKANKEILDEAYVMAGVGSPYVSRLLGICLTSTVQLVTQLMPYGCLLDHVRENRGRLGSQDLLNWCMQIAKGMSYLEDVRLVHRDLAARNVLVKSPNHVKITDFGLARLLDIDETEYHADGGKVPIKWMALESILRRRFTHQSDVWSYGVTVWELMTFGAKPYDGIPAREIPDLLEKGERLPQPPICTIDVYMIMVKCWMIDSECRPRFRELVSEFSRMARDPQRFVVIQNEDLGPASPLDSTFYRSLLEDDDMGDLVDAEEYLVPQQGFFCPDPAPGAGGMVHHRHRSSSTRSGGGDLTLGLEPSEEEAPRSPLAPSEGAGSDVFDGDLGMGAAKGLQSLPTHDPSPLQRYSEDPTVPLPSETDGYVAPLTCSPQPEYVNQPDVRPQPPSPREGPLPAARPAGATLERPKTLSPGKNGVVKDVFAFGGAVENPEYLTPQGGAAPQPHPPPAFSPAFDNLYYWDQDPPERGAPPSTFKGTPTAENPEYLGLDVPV
# [3] = reduced viability of SK-BR-3 breast cancer cells – cell-based, 24 h, human, pilot screen (AID 572); conditions: SK-BR-3 viability, CellTiter-Glo luminescence, at 10 µM, stronger effect = lower value;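 further: compound exposure lasted between 18 and 24 h rather than exactly 24 h; 100% = carrier-treated control wells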
# [4] = HUVEC growth inhibition – cell-based, human, primary screen (AID 575;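 active means viability at or below 30% in both replicate assays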;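 further: 100% = median of untreated cell wells with 0.1% DMSO on each plate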); conditions: HUVEC proliferation, CellTiter-Glo luminescence, 72 h; at 10 µM; stronger effect = lower value
# Procedure, shortened: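 Material: primary human umbilical vein endothelial cells / Schedule: 72 h exposure, 37 °C, 5% CO2, 30 min RT equilibration / Signal: ATP-based CellTiter-Glo luminescent read / Read-out basis: percent of median DMSO-control luminescence / Control set: 32 DMSO-only cell-control wells (high), 32 MePR drug-control wells (low) per plate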
# [5] = H69AR cell proliferation blockers – human, duplicate replicates, primary screen (AID 580;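 active means viability at or under a set limit in both replicates, limit being median viability minus 3 SD, cut at about 48% in these data, passing the limit was not always enough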;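 further: 100% = mean luminescence of untreated wells and 0% = no signal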); conditions: H69AR lung tumor cells viability, ATP luminescence, 72 h; at 10 µM; stronger effect = lower value
# [6] = MRP1 drug-resistance reversers in H69AR cells – cell-based, doxorubicin co-treatment, pilot screen (AID 601;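 active means viability loss from added drug above about 55%, and viability with drug at most 40%, in both replicates, limit read from the data, passing the limit was not always enough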); conditions: CellTiter-Glo, 72 h, at 10 µM; for differential viability (reversal): stronger effect = higher value
# [7] = yeast transport mutant growth inhibition pilot in 384-well plates, post-Golgi transport modulator project (AID 636; in the data active means inhibition above about 31%); conditions: absorbance 615 nm, about 18 h, stronger effect = higher value
# [8] = growth suppression of yeast trafficking mutant, preliminary HTS, modulators of trafficking downstream of Golgi apparatus project, 1536-format plate, OD 615 nm (AID 637; in the data active means inhibition above about 30%); conditions: yeast transport mutant growth, absorbance 615 nm, 18 h; stronger effect = higher value
# [9] = H69AR cells + 2 uM doxorubicin, measured here: viability with 2 uM doxorubicin, stronger effect = lower value
# [10] = H69AR cells, compound alone cytotoxicity
Compound,viability [1] [%],Her2 level [2],viability [3],viability [4],viability [5],differential viability (reversal) ([6]; H69AR cells + 2 uM doxorubicin),"viability [6, 9] [%]","viability [6, 10] [%]",inhibition [7],inhibition [8]
COc1ccc(OCCCC(=O)Nc2ccc3c(c2)OCCO3)cc1,99.5,93.5% (inactive),99.5% (inactive),81.8% (inactive),82.7% (inactive),-3.62% (inactive),86.3,82.7,-6.76% (inactive),-6.83% (inactive)
C=CCOc1ccccc1/C=c1\sc2nc(=O)c(C)nn2c1=O,100,84% (inactive),100% (inactive),85.1% (inactive),72.6% (inactive),-10.6% (inactive),83.1,72.6,-8.27% (inactive),0.79% (inactive)
CN(C)S(=O)(=O)c1ccc(Oc2ccc(S(=O)(=O)N(C)C)cc2)cc1,80.5,96.5% (inactive),80.5% (inactive),54.4% (inactive),93.8% (inactive),-0.755% (inactive),94.6,93.8,-2.4% (inactive),-7.14% (inactive)
COc1cccc(CNC(=O)C2CCN(C(=O)N(C)C)CC2)c1,97.5,118% (inactive),97.5% (inactive),90% (inactive),92.2% (inactive),0.06% (inactive),92.2,92.2,-0.64% (inactive),11.8% (inactive)
O=C(O)COc1ccc(Oc2ccccc2)cc1,102,106% (inactive),102% (inactive),96.1% (inactive),109% (inactive),13.3% (inactive),96,109,0.26% (inactive),-3.55% (inactive)
O=S(=O)(c1ccc2c(c1)nc1n2CCC1)N1CCOCC1,102,87% (inactive),102% (inactive),102% (inactive),98.9% (inactive),7.71% (inactive),91.2,98.9,-0.26% (inactive),-4.44% (inactive)
CN(Cc1nc(-c2ccncc2)no1)S(=O)(=O)c1ccccc1,99.5,79% (inactive),99.5% (inactive),96.3% (inactive),95.7% (inactive),7.03% (inactive),88.7,95.7,-7.57% (inactive),0.79% (inactive)
Cc1ccccc1NC(=O)Cc1nnc(SCC(=O)N2CCN(c3ccccc3)CC2)n1C,110,108% (inactive),110% (inactive),101% (inactive),98.2% (inactive),5.74% (inactive),92.5,98.2,-5.53% (inactive),-6.67% (inactive)
Cc1cc(C)n2nc(C(=O)NCc3ccco3)nc2n1,101,90% (inactive),101% (inactive),91.4% (inactive),99% (inactive),4.53% (inactive),94.5,99,-0.26% (inactive),-5.32% (inactive)
CN(C)c1cccc2c(S(=O)(=O)Nc3ccccn3)cccc12,96.5,95.5% (inactive),96.5% (inactive),109% (inactive),101% (inactive),2.54% (inactive),98.7,101,-6.8% (inactive),1.43% (inactive)
CCCCCn1c(CN2CCN(C)CC2)nc2c1c(=O)n(C)c(=O)n2C,103,103% (inactive),103% (inactive),98.4% (inactive),85.9% (inactive),-6.67% (inactive),92.5,85.9,-3.87% (inactive),-2.67% (inactive)
COc1ccc(-c2nnc(SCC(=O)Nc3ccc(Cl)cc3)n2C)cc1,82.5,104% (inactive),82.5% (inactive),92.8% (inactive),90.2% (inactive),8% (inactive),82.2,90.2,-0.93% (inactive),-9.21% (inactive)
O=C(NCCC1=CCCCC1)C1CCN(C(=O)Nc2ccccc2)CC1,106,128% (inactive),106% (inactive),91.3% (inactive),101% (inactive),5.69% (inactive),95.7,101,-2.21% (inactive),-2.33% (inactive)
CCCCCc1c(C)nc(N2CCc3ccccc32)[nH]c1=O,92.5,90% (inactive),92.5% (inactive),57.4% (inactive),94.6% (inactive),-0.605% (inactive),95.2,94.6,-0.68% (inactive),3.17% (inactive)
CCOc1ccc(OCC)c(NC(=O)CCCN2C(=O)c3cccnc3C2=O)c1,110,128% (inactive),110% (inactive),110% (inactive),85.8% (inactive),-2.52% (inactive),88.3,85.8,0.81% (inactive),7.14% (inactive)
CCN(CC)CC(C)CNC(=O)CC(C(=O)N1CCc2ccccc21)n1ccnc1 (stereo not given),88.5,106% (inactive),88.5% (inactive),104% (inactive),95.9% (inactive),-7.88% (inactive),104,95.9,0.52% (inactive),-9.34% (inactive)

Compound,viability [1] [%],Her2 level [2],viability [3],viability [4],viability [5],differential viability (reversal) ([6]; H69AR cells + 2 uM doxorubicin),"viability [6, 9] [%]","viability [6, 10] [%]",inhibition [7],inhibition [8]
O=C(CC(C(=O)N1CCc2ccccc21)n1ccnc1)NCc1cccnc1 (stereo not given),100,100% (inactive),100% (inactive),97.9% (inactive),89.1% (inactive),-10.9% (inactive),100,89.1,1.17% (inactive),1.8% (inactive)
CCN(CC)c1nc2nonc2nc1N(CC)CC,101,92% (inactive),101% (inactive),110% (inactive),104% (inactive),4.4% (inactive),99.2,104,-6.53% (inactive),3.17% (inactive)
Cc1ccc(NC(=O)CCC(=O)O)cc1F,106,82.5% (inactive),106% (inactive),88.8% (inactive),104% (inactive),12.2% (inactive),91.8,104,-6.3% (inactive),-2.7% (inactive)
COC(=O)CN(c1nc(C)c(Cl)c(OC)n1)S(=O)(=O)c1ccc(C)cc1,117,104% (inactive),117% (inactive),86.9% (inactive),84.9% (inactive),2.96% (inactive),81.9,84.9,-3.64% (inactive),-2.86% (inactive)
COc1ccc(/C(O)=C2/C(=O)C(=O)N(CCCN(C)C)C2c2ccc(Cl)cc2)cc1OC (stereo not given),101,97.5% (inactive),101% (inactive),103% (inactive),103% (inactive),-1.86% (inactive),105,103,0.4% (inactive),-3.39% (inactive)
COC(=O)C(O)(CC(=O)c1ccc(OC)cc1)C(F)(F)F (stereo not given),100,98% (inactive),100% (inactive),91.5% (inactive),95.9% (inactive),0.63% (inactive),95.3,95.9,-1.33% (inactive),-5% (inactive)
Cc1cc(C)n(-c2nnc(C)n2/N=C/c2ccco2)n1,108,91% (inactive),108% (inactive),93.1% (inactive),96.1% (inactive),5.14% (inactive),91,96.1,-6.27% (inactive),-2.3% (inactive)
CCSc1cc(C2C(C(=O)OC)=C(C)NC3=C2C(=O)CCC3)c(C)o1 (stereo not given),79,90% (inactive),79% (inactive),109% (inactive),84.5% (inactive),5.68% (inactive),78.8,84.5,-6.8% (inactive),3.93% (inactive)
N#CC1=C(SCC(=O)c2cc3ccccc3oc2=O)NC(=O)C(C#N)C12CCCC2 (stereo not given),92,76% (inactive),92% (inactive),72.1% (inactive),86.5% (inactive),6.35% (inactive),80.1,86.5,-3.2% (inactive),0.32% (inactive)
Cc1ccc(CSC2=NCCN2C(=O)c2ccco2)cc1,95.5,98% (inactive),95.5% (inactive),92.8% (inactive),84.3% (inactive),2.8% (inactive),81.5,84.3,-3.85% (inactive),3.83% (inactive)
Nc1nc2ccccc2n1C(=O)CCc1ccccc1,102,83.5% (inactive),102% (inactive),44.8% (inactive),48.4% (active),-27.6% (inactive),76.1,48.4,-2.11% (inactive),-2.67% (inactive)
CCC(C)NC(=O)C1(C)CCC(=O)N1CCc1ccc(OC)c(OC)c1 (stereo not given),104,95% (inactive),104% (inactive),95.4% (inactive),86.1% (inactive),-8.14% (inactive),94.2,86.1,-1.04% (inactive),-1.27% (inactive)
C=CCn1c(=O)c2ccccc2n2c(SCC(=O)Nc3cc(C)on3)nnc12,92.5,89% (inactive),92.5% (inactive),87% (inactive),98.3% (inactive),10.6% (inactive),87.7,98.3,-3.65% (inactive),1.75% (inactive)
CC1CN=C(N(C(=O)Nc2ccccc2)c2ccc(S(=O)(=O)N3CCOCC3)cc2)S1 (stereo not given),95.5,108% (inactive),95.5% (inactive),91.5% (inactive),95.3% (inactive),16.8% (inactive),78.5,95.3,-0.51% (inactive),-8.67% (inactive)
O=C(O)CCc1ccc(-c2cccs2)n1CCC(=O)O,108,86.5% (inactive),108% (inactive),107% (inactive),85.8% (inactive),1.25% (inactive),84.6,85.8,-2.24% (inactive),-1.64% (inactive)
O=C(CCS(=O)(=O)c1cccc2nsnc12)N1CCN(Cc2ccc3c(c2)OCO3)CC1,90.5,99% (inactive),90.5% (inactive),92.7% (inactive),94.4% (inactive),-9.25% (inactive),104,94.4,-6.71% (inactive),-5.87% (inactive)
